Data published in ChEMBL document CHEMBL3792343, “10-Boronic acid substituted camptothecin as prodrug of SN-38” (Eur J Med Chem, 2016).
Active and inactive are the calls of the source. No cut-off for these calls is given here.

Key:
U-251 = experiment: Cytotoxicity against human U251 cells assessed as growth inhibition after 72 hrs by SRB assay; assay type: functional, cell-based; settings: U-251, 72 h
In short: (§1)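 Cells from ATCC, 6,000–10,000 per well, treated in triplicate with graded concentrations for 72 h at 37 °C. Growth inhibition read by sulforhodamine B staining; IC50 taken from dose–response curves.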

MCF7 [1] = experiment: Cytotoxicity against human MCF7 cells assessed as growth inhibition after 72 hrs by SRB assay; assay type: functional, cell-based; settings: MCF7, 72 h; in short: as §1
[2] = Cytotoxicity against human U87MG cells assessed as growth inhibition after 72 hrs by SRB assay; assay type: functional, cell-based, U-87MG ATCC; settings: U-87 MG; in short: as §1
[3] = Cytotoxicity against human HCT15 cells assessed as growth inhibition after 72 hrs by SRB assay; assay type: functional, cell-based; settings: HCT-15, 72 h; in short: as §1
MCF7 [4] = experiment: Retention time in human MCF7 cells at 10^-5 M by HPLC analysis; assay type: ADME, cell-based; settings: mcf7, 10 µM
In short: (§2)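 MCF-7 cells exposed to 10^-5 M prodrug for 2 days; culture medium collected, centrifuged to remove cells, diluted to fixed volume and analysed by HPLC. Prodrug and SN-38 identified by retention time; relative amounts taken from chromatographic peak areas.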

MDA-MB-231 = experiment: Cytotoxicity against human MDA-MB-231 cells assessed as growth inhibition after 72 hrs by SRB assay; assay type: functional, cell-based; settings: MDA-MB-231, 72 h; in short: as §1
HT-29 = experiment: Cytotoxicity against human HT-29 cells assessed as growth inhibition after 72 hrs by SRB assay; assay type: functional, cell-based; settings: HT-29, 72 h; in short: as §1
Mus musculus [5] = experiment: Toxicity in mouse xenografted with human U87MG cells assessed as death at 2 mg/kg, ip administered as q3w/14 days regime; assay type: organism-based, U-87MG ATCC; settings: in vivo, 336 h
Mus musculus [6] = experiment: Toxicity in mouse xenografted with human U87MG cells assessed as change in body weight at 0.5 mg/kg, ip administered as q3w/14 days regime (reference value: 23.12%); assay type: organism-based, U-87MG ATCC; settings: in vivo, 336 h
[7] = Prodrug activation in pH 7.4 phosphate buffer assessed as H2O2-mediated SN38 release incubated for 8 hrs by HPLC analysis; settings: pH 7.4, 8 h
In short: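 Prodrug (1 mM) in phosphate buffer pH 7.4 with H2O2 at 0.5–10 mM final, 37 °C for 8 h. Quenched with equal volume of 50 mM sodium thiosulfate; SN-38 release quantified by HPLC.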

[8] = molecular target: T1, DNA topoisomerase 1 (Homo sapiens) (UniProt P11387); experiment: Inhibition of topoisomerase 1 (unknown origin) assessed as reduction in enzyme-mediated relaxation of supercoiled pBR322 DNA at 100 uM after 30 mins by agarose gel electrophoresis
T1 sequence (whole entry): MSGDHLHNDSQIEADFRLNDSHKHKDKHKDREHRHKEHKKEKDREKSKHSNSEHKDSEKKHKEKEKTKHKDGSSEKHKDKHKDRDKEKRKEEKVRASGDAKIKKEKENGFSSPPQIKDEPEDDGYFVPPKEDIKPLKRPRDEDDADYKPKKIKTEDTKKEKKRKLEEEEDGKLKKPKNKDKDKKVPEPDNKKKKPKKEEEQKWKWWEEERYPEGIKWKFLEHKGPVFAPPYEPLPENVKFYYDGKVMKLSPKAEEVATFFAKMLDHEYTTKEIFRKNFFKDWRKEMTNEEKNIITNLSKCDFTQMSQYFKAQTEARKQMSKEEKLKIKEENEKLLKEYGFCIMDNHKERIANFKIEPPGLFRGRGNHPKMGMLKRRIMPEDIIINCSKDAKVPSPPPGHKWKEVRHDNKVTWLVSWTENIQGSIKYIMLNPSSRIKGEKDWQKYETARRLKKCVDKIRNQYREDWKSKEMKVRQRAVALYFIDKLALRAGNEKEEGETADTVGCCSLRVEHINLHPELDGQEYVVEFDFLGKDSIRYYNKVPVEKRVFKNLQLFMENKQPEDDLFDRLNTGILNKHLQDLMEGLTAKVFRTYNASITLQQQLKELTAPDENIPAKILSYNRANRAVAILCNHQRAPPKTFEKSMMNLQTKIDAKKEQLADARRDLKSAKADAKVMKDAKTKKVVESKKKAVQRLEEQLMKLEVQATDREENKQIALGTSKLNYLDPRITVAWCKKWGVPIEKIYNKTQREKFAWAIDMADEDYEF

[9] = Antitumor activity against human U87MG cells xenografted in mouse assessed as tumor volume at 2 mg/kg, ip administered as q3w/14 days regime relative to control; assay type: functional, U-87MG ATCC
In short: (§3)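 Mice bearing U87MG xenografts randomised at about 130 mm3 tumour volume (n = 12 control, n = 6 per treatment); dosing i.p. three times a week to end of study (q3w/14). Read-out is relative tumour volume (RTV), with T/C (%) versus untreated control; significance by Student's t-test.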

[10] = Antitumor activity against human U87MG cells xenografted in mouse assessed as tumor volume at 0.5 mg/kg, ip administered as q3w/14 days regime relative to control; assay type: functional, U-87MG ATCC; in short: as §3
Mus musculus [11] = experiment: Toxicity in mouse xenografted with human U87MG cells assessed as overt signs of symptoms at 2 mg/kg, ip administered as q3w/14 days regime; assay type: organism-based, U-87MG ATCC; settings: in vivo, 336 h
Mus musculus [12] = experiment: Toxicity in mouse xenografted with human U87MG cells assessed as anaphylactic reaction at 2 mg/kg, ip administered as q3w/14 days regime; assay type: organism-based, U-87MG ATCC; settings: in vivo, 336 h
Mus musculus [13] = experiment: Toxicity in mouse xenografted with human U87MG cells assessed as change in body weight at 2 mg/kg, ip administered as q3w/14 days regime (reference value: 23.12%); assay type: organism-based, U-87MG ATCC; settings: in vivo, 336 h
Mus musculus [14] = experiment: Toxicity in mouse xenografted with human U87MG cells assessed as death at 0.5 mg/kg, ip administered as q3w/14 days regime; assay type: organism-based, U-87MG ATCC; settings: in vivo, 336 h
MCF7 [15] = experiment: Drug level in human MCF7 cells at 10^-5 M after 2 days by HPLC analysis; assay type: ADME, cell-based; settings: mcf7, 48 h, 10 µM; in short: as §2
[16] = Antitumor activity against human U87MG cells xenografted in mouse assessed as tumor volume at 15 mg/kg, ip administered as q3w/14 days regime relative to control; assay type: functional, U-87MG ATCC; in short: as §3
Mus musculus [17] = experiment: Toxicity in mouse xenografted with human U87MG cells assessed as change in body weight at 15 mg/kg, ip administered as q3w/14 days regime (reference value: 23.12%); assay type: organism-based, U-87MG ATCC; settings: in vivo, 336 h
Mus musculus [18] = experiment: Toxicity in mouse xenografted with human U87MG cells assessed as death at 15 mg/kg, ip administered as q3w/14 days regime; assay type: organism-based, U-87MG ATCC; settings: in vivo, 336 h

Row | Compound | IC50 (U-251) | IC50 (MCF7 [1]) | IC50 [2] | IC50 [3] | Retention_time (MCF7 [4]) | IC50 (MDA-MB-231) | IC50 (HT-29) | also measured
1 | CCc1c2c(nc3ccc(O)cc13)-c1cc3c(c(=O)n1C2)COC(=O)[C@]3(O)CC [7-ETHYL-10-HYDROXYCAMPTOTHECIN] | 21 nM | 515 nM | 30 nM | 8 nM | 8.85 min | 1970 nM | 54 nM | –
2 | CCc1c2c(nc3ccc(B(O)O)cc13)-c1cc3c(c(=O)n1C2)COC(=O)[C@]3(O)CC | 36 nM | 628 nM | 47 nM | 18 nM | 12.87 min | 4280 nM | 47 nM | Activity (Mus musculus [5]): Non-toxic; Activity (Mus musculus [6]): 12.69%; Drug metabolism [7]: Dose-dependent effect; inhibition [8]: Active; T/C [9]: 28.1%; T/C [10]: 105.99%; Activity (Mus musculus [11]): Non-toxic; Activity (Mus musculus [12]): Non-toxic; Activity (Mus musculus [13]): 2.11%; Activity (Mus musculus [14]): Non-toxic; Drug uptake (MCF7 [15]): 59%
3 | CCc1c2c(nc3ccc(B4OC(C)(C)C(C)(C)O4)cc13)-c1cc3c(c(=O)n1C2)COC(=O)[C@]3(O)CC | – | – | – | – | – | – | – | T/C [16]: 8.39%; Activity (Mus musculus [17]): 15.88%; Activity (Mus musculus [18]): Non-toxic
